Test results reported in PMC6159316 (Journal of Insect Science, 2018).
Like-named read-outs stand apart in the source and are kept apart here.

Experiments:
CSP3 = biological target: T1, CSP3 (Chilo suppressalis, UniProt V9PY40); format: binding; details: for IC50: read-out: CSP3 IC50, displacement of 1-NPN, ligand 2–30 µM; for activity at 30 µM: pH 7.4, read-out: CSP3 Intensity %; for Ki: read-out: CSP3 Ki, competitive binding with 1-NPN
T1 sequence (V9PY40 19-126): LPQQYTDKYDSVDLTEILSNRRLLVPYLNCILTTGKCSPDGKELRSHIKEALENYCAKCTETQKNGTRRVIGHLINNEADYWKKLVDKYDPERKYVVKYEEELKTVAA
In short: (§1)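 Mature CSP cDNA in pET-30a(+), expressed in E. coli, purified, His-tag cleaved with enterokinase. […] Competition: 2 µM protein plus 2 µM 1-NPN in 50 mM Tris–HCl, titrated with 1 mM odorant stock to 2–30 µM final. Excitation 337 nm, emission 400–460 nm, three replicates.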

CSP1 = biological target: T2, CSP1 (Chilo suppressalis, UniProt V9PY22); format: binding; details: for IC50: read-out: CSP1 IC50, displacement of 1-NPN, ligand 2–30 µM; for activity at 30 µM: pH 7.4, read-out: CSP1 Intensity %; for Ki: read-out: CSP1 Ki, competitive binding with 1-NPN
T2 sequence (V9PY22 18-122): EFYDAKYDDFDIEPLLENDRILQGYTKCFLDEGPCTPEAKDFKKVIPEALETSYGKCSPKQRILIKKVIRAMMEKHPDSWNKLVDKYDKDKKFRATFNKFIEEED
In short: as §1

CSP2 = format: binding, Chilo suppressalis; details: for IC50: read-out: CSP2 IC50, displacement of 1-NPN, ligand 2–30 µM; for Ki: read-out: CSP2 Ki, competitive binding with 1-NPN
adult C. suppressalis = details: ref Wei et al. 2013, Khuhro et al. 2017a; cited from earlier work

| Compound | IC50 (CSP3) [µM] | IC50 (CSP1) [µM] | IC50 (CSP2) [µM] | activity at 30 µM (CSP3) [%] | activity at 30 µM (CSP1) [%] | Ki (CSP2) [µM] | other results |
| --- | --- | --- | --- | --- | --- | --- | --- |
| OCc1ccccc1 [Benzyl alcohol] |  |  | > 30 | 84.1 ± 2.96 | 67.5 ± 2.24 |  |  |
| CCCCCCCCCCCCCCCC(=O)O [Palmitic acid] |  |  | > 30 | > 100 | 78.2 ± 0.93 |  |  |
| Farnesene | > 30 | 27.6 | 24 |  |  | 20.4 | binding affinity class for CSP3 (plant volatiles) (CSP3; criteria for plant volatiles): did not show high or moderate binding affinity; electroantennographic (EAG) response (adult C. suppressalis): significant EAG response; binding affinity class for CSP1 (plant volatiles) (CSP1; criteria for plant volatiles): did not show high or moderate binding affinity; Ki (CSP1): 23.3 µM; binding affinity class for CSP2 (plant volatiles) (CSP2; criteria for plant volatiles): did not show high or moderate binding affinity |
| CCCC/C=C\CCCCCCCCCC=O [Z11-Hexadecenal] | 6.96 | 20.9 | 10.3 |  |  | 8.89 | Ki (CSP3): 6.23 µM; Ki (CSP1): 16.2 µM |
| CCOC(=O)c1ccccc1 [Ethyl benzoates] | > 30 | > 30 | > 30 |  |  |  |  |
| CCCCCCCCCCCC(=O)O [Lauric acid] | > 30 | > 30 | > 30 |  |  |  |  |
| CC1=CC[C@H](C(C)C)C=C1 [α-Phellandrene] |  |  | > 30 | 95.3 ± 1.58 | 73 ± 2.46 |  |  |
| CCCC/C=C\CCCCCCCCCCCC=O [Z13-Octadecenal] | 25.1 | > 30 | 20 |  |  | 17.2 | Ki (CSP3): 22.5 µM |
| CCCCC/C=C\C/C=C\CCCCCCCC(=O)O [Linoleic acid] |  |  | 20.6 | 89.17 ± 0.88 | 55.6 ± 3.45 | 17.7 |  |
| CC/C=C\CCO [Z3-Hexenol] | > 30 | > 30 | 20.7 |  |  | 17.7 |  |
| O=Cc1ccccc1 [Benzaldehyde] |  |  | 28.5 | 44.2 ± 3.53 | 34.2 ± 2.35 | 24.5 |  |
| CCCCCCCC/C=C\CCCCCCCC(=O)O [Oleic acid] |  |  | > 30 | 84.7 ± 2.37 | 58.9 ± 2.59 |  |  |

Now from value to compound, other results behind:

| IC50 (CSP3) [µM] | IC50 (CSP1) [µM] | IC50 (CSP2) [µM] | activity at 30 µM (CSP3) [%] | activity at 30 µM (CSP1) [%] | Ki (CSP2) [µM] | Compound | other results |
| --- | --- | --- | --- | --- | --- | --- | --- |
| > 30 | > 30 | > 30 |  |  |  | C=CC(C)=CCC=C(C)C [Ocimene] |  |
| > 30 | > 30 | > 30 |  |  |  | CCC/C=C/COC(C)=O [E2-Hexenyl acetate] |  |
|  |  | > 30 | 75 ± 2.3 | 74.1 |  | CCCCCCCCC=O [1-Nonaldehyde] |  |
|  |  | 10.8 | 91.8 ± 1.7 | 48.9 | 9.25 | CCCCCC(C)O (stereo not shown) [2-Heptanol] | Ki (CSP2; listed as 2-heptanol): ≤ 10 µM |
|  |  | > 30 | 67.7 ± 3.05 | 64 ± 4.34 |  | CCCCCCO [Hexyl alcohol] |  |
| > 30 | 15.8 |  |  |  | 28.6 | CCC/C=C\C=O [Z2-Hexenal] | Ki (CSP1): 12.2 µM |
| > 30 | > 30 | > 30 |  |  |  | CCC/C=C/CO [E2-hexenol] |  |
| > 30 | > 30 | > 30 |  |  |  | CCC/C=C/C=O [E2-Hexenal] |  |
|  |  | 23.6 | 67.6 ± 0.91 | 27.9 ± 2.11 | 20.3 | CCCCCCCCCCCCCC(C)=O [2-Pentadecanone] |  |
| > 30 | > 30 | > 30 |  |  |  | CC/C=C\CCOC(C)=O [Z3-Hexenyl acetate] |  |
| 9.9 | 17.4 | 11.1 |  |  | 9.55 | CCCCCC/C=C\CCCCCCCC=O [Z9-Hexadecenal] | Ki (CSP3): 8.86 µM; Ki (CSP1): 13.5 µM |
|  |  | 10.7 | 45.2 ± 1.9 | 47.2 ± 1.16 | 9.22 | C[C@@H]1CC[C@H]2C(C)(C)[C@H]3C[C@@]12CC[C@@]3(C)O [(+)-Cedrol] | Ki (CSP2; listed as (+)-cedrol): ≤ 10 µM |
| > 30 | 11.8 | 19.3 |  |  | 16.6 | CCCCCCCCCCCC=O [Laurinaldehyde] | Ki (CSP1): 9.16 µM; Ki (CSP1; listed as laurinaldehyde): ≤ 10 µM |
|  |  | 18.4 | 53.5 ± 1.87 | 85.8 | 15.8 | CC=CC=CCO [2,4 hexadienol] |  |
| > 30 | > 30 | > 30 |  |  |  | CC/C=C\CCO [E3-Hexenol] |  |
|  |  | > 30 | 82 ± 3.87 | 49.3 ± 1.89 |  | CCCCCC(C)=O [2-Heptanone] |  |
|  |  | 24.3 | 72.8 ± 2.06 | 24.8 ± 1.61 | 20.9 | CCCCCCCCCCCC(C)=O [2-Tridecanone] |  |
